Laboratory results as given in PubChem BioAssay.
Values without a mark were called inactive.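 How the source made its calls: active means growth inhibition above 25% in both replicates, a cutoff set 3 SD above the mean; inconclusive means above 25% in only one replicate; inactive means the rest.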

experiment: S. cerevisiae growth inhibition in permissive medium (OD615), pilot counter-assay for S. cerevisiae lifespan shortening project, permissive growth control (AID 705); conditions: OD615, 24 h, at 10 µM, active compounds read high
Procedure, shortened: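 System – S. cerevisiae with engineered DeaD lifespan system · Buffer or medium – SC raffinose/galactose permissive medium · Schedule – cells pre-grown 4 h, then 24 h compound exposure, 30 °C humidified · Technique – culture turbidity as optical density at 615 nm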

Point of comparison: `O=C(O)C1(P(=O)(c2ccccc2)c2ccccc2)CCC1`, growth inhibition -13.9%. Against it:
- Cc1oc(-c2cccs2)nc1CS(=O)CC(=O)NCCc1ccccc1 (stereo not given) — higher, 0.14%
- CCN(CC)C(=O)C1CCCN(C/C=C/c2ccccc2)C1 (stereo not given) — higher, -5%
- c1ccc(Cn2c(CSc3nnnn3-c3ccccc3)nc3ccccc32)cc1 — higher, 0.645%
- COc1ccc(-c2cn3c(C)c(C(=O)NC(C)(C)C)sc3n2)cc1 — higher, -8.09%
- C/C=C/Cn1c(N(C)Cc2ccccc2)nc2c1c(=O)[nH]c(=O)n2C — lower, -17.4%
- CCC1CC(C)(C(=O)Nc2ccc(S(N)(=O)=O)cc2)OC1=O (stereo not given) — higher, -2.94%
- Cc1cccn2cc(-c3ccc(F)cc3)nc12 — higher, 1.97%
- CC1CCCCN1C(=O)c1ccccc1NC(=O)c1ccco1 (stereo not given) — lower, -17.6%
- COCCNS(=O)(=O)c1ccc(C2CNC(=O)C2)cc1 (stereo not given) — higher, -7.18%
- COc1cccc(OCC(=O)N(Cc2nc(-c3ccc(Cl)cc3)no2)C(C)C)c1 — higher, -4.67%
- COC(=O)C1C(=O)c2c([nH]c(C(=O)OC3CCCC3C)c2C)CC1C (stereo not given) — higher, -4.87%
- O=C(Cn1c(S(=O)(=O)Cc2ccccc2)nc2ccccc21)N1CCCCC1 — higher, -5.32%
- COc1ccc(Cl)cc1NC(=O)CSc1nnc(Cn2c(=O)sc3ccccc32)n1C — higher, -8.82%
- Cc1cc(C)c(C)c(OCC(=O)NCCN(C)C)c1 — higher, -11.6%
- COC(=O)c1ccc(C2C(C(C)=O)=C(C)Nc3ncnn32)cc1 (stereo not given) — higher, -8.45%
- CCOC(=O)Cn1c(=O)oc2cc(S(=O)(=O)Nc3c(C)cc(C)cc3C)ccc21 — higher, -11.4%
- CC(c1ccccc1)C(CC(=O)O)C(=O)NC1CCCCC1 (stereo not given) — higher, -12.4%
- Cc1cc(C2N=C(N)Nc3nc4ccccc4n32)c(C)n1-c1ccccc1Cl (stereo not given) — higher, -0.255%
- CCOCCn1c(SCCc2ccccc2)nc2c1c(=O)[nH]c(=O)n2C — higher, -3.39%
- CSc1ccc(S(=O)(=O)N2CCN(Cc3ccc4c(c3)OCO4)CC2)cc1 — higher, -2.74%
- CC(=O)N1C(C(=O)O)CSC1c1ccc(C)cc1 (stereo not given) — higher, 4.69%
- Cc1cc(=O)[nH]c(SCc2cc(Cl)ccc2OC(F)F)n1 — higher, -4.67%
- C=CCn1c(=NC(=O)C2CC2)sc2cc(NC(C)=O)ccc21 — higher, -3%
- O=C(O)c1ccc(-n2nnnc2SCc2ccccc2F)cc1 — higher, -13.7%
- CCOC(=O)C1=C(C)NC(=O)NC1c1ccc(C)o1 (stereo not given) — higher, 8.61%
- O=C1c2ccccc2-c2ncnc3c(N4CCOCC4)cc(N4CCOCC4)c1c23 — higher, -12.8%
- CCCC(=O)Nc1nnc(-c2ccc(Cl)s2)o1 — higher, -6.95%
- O=C(COc1ccccc1)Nc1ccc(S(=O)(=O)N2CCCC2)cc1 — higher, -12.9%
- COc1cccc(N2CCN(C(=O)CN(C)S(=O)(=O)c3ccc4c(c3)CCC(=O)N4)CC2)c1 — higher, -2.86%
- CC(C)(C)c1ccc(-c2cc(N)n[nH]2)cc1 — higher, 2.28%
- CCCOC(=O)c1ccc(-n2nnnc2SCC(=O)N2CCCCC2)cc1 — higher, -11.6%
- CCOc1ccc(-c2cc(CCCC(=O)NCc3ccco3)no2)cc1 — higher, -2.19%
- Nc1nnc(N2CCc3ccccc32)s1 — higher, -1.08%
- O=C(NC1CCN(Cc2ccccc2)CC1)C1CCN(c2nnc(-n3cccc3)s2)CC1 — higher, 3.62%
- CCn1c(C(C)NC(=O)Cc2ccccc2)nc2ccccc21 (stereo not given) — higher, -12.2%
- CC1(C)Cc2c(C#N)c(NC3CCCCC3)nc(-c3ccco3)c2CO1 — lower, -15.4%
- O=C(NCc1ccc(F)cc1)c1cnc2n(c1=O)CCS2 — higher, -2.45%
- Cc1sc2nc(SCC(=O)N3CCCC3)[nH]c(=O)c2c1C — higher, -0.89%
- CC1Cc2nc(SCC(=O)N3CCOCC3)n(-c3ccccc3)c(=O)c2S1 (stereo not given) — higher, -10.7%
